# Measured values taken from ChEMBL document CHEMBL4330127, “Discovery of Novel Pyruvate Dehydrogenase Kinase 4 Inhibitors for Potential Oral Treatment of Metabolic Diseases” (J Med Chem, 2019).
# Active and inactive are the calls of the source. No cut-off for these calls is given here.
# Legend:
# [1] = molecular target: Cytochrome P450 2D6 (Homo sapiens, UniProt P10635); assay: Inhibition of CYP2D6 in human liver microsomes assessed as reduction in dextromethorphan O-demethylation by tandem mass spectrometry analysis; format: ADME
# Sequence of Cytochrome P450 2D6 (P10635 whole entry): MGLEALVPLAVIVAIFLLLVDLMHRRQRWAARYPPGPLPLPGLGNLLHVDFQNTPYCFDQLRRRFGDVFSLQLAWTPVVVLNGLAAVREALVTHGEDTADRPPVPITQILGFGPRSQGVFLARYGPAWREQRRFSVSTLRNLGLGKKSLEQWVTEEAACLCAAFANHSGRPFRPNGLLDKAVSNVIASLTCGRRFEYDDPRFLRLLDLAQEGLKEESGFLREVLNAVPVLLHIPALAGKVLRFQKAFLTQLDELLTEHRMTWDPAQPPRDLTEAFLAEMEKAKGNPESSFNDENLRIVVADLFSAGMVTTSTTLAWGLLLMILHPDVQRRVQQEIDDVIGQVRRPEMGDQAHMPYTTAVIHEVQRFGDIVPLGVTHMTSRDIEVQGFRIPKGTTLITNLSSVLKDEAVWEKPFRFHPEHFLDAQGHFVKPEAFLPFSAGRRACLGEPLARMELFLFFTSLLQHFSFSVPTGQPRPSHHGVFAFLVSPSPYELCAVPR
# Outline: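 Pooled human liver microsomes incubated with compound at 0–50 μM final; CYP probe activities (phenacetin O-deethylation for 1A2, tolbutamide 4-hydroxylation for 2C9, omeprazole hydroxylation for 2C19, dextromethorphan O-demethylation for 2D6) run as a cocktail incubation and quantified by tandem MS; duplicates; IC50 derived.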
# [2] = molecular target: T1, [Pyruvate dehydrogenase (acetyl-transferring)] kinase isozyme 4, mitochondrial (Homo sapiens, UniProt Q16654); assay: Inhibition of PDK4 (unknown origin) at 10 uM relative to control
# T1 sequence (Q16654 whole entry, looked up): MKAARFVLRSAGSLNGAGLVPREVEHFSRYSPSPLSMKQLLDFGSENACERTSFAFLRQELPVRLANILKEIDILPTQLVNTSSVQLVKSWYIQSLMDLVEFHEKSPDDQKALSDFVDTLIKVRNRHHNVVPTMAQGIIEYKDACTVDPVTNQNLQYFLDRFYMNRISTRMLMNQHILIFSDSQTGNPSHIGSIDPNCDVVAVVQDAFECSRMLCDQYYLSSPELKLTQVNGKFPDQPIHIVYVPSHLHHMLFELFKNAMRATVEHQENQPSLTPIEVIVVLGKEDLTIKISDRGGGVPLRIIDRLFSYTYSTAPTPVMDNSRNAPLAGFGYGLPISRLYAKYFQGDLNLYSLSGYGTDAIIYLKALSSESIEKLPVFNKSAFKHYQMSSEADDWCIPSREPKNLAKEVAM
# [3] = tested on: HCT-116; assay: Cell cycle arrest in human HCT116 cells assessed as accumulation at sub-G1 phase at 25 uM after 24 hrs propidium iodide staining based flow cytometry (reference value: 17.8%); format: functional
# Outline: (§1)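 HCT116 and RKO cells were treated with compound alone or with oxaliplatin for 24 h before harvest. Cells were stained with propidium iodide, and DNA content was analysed by flow cytometry. Cell-cycle phase populations, including sub-G1, are given as percentages.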
# [4] = tested on: HCT-116; assay: Cell cycle arrest in human HCT116 cells assessed as accumulation at S phase at 25 uM after 24 hrs in presence of oxaliplatin propidium iodide staining based flow cytometry (reference value: 5.4%); format: functional; outline: as §1
# [5] = tested on: HCT-116; assay: Induction of apoptosis in human HCT116 cells assessed as early apoptotic cells at 50 uM after 24 hrs by Annexin V/propidium iodide staining based flow cytometry (reference value: 4.36%); format: functional
# [6] = tested on: RKO; assay: Induction of apoptosis in human RKO cells assessed as necrotic cells at 10 uM after 24 hrs by Annexin V/propidium iodide staining based flow cytometry (reference value: 0.56%); format: functional
# [7] = Metabolic stability in rat liver microsomes assessed as parent compound remaining after 30 mins by LC-MS/MS analysis; format: ADME, Microsome; conditions: read-out: Stability
# [8] = tested on: L929; assay: Cytotoxicity against mouse L929 cells; format: cell-based
# [9] = Half life in human liver microsomes at 1 uM preincubated for 5 mins followed by NADPH/UDPGA addition by LC-MS/MS analysis; format: ADME, Microsome
# Outline: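 Pooled human liver microsomes (1.0 mg/mL) were preincubated with substrate (1 μM) at 37 °C for 5 min. NADPH and UDPGA were added and samples taken at 10, 20, 40 and 60 min. Reactions were quenched with acetonitrile, centrifuged, and the supernatant quantified by LC-MS/MS. Buspirone served as positive control.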
# [10] = tested on: HCT-116; assay: Induction of apoptosis in human HCT116 cells assessed as necrotic cells at 50 uM after 24 hrs by Annexin V/propidium iodide staining based flow cytometry (reference value: 2.92%); format: functional
# [11] = tested on: HCT-116; assay: Cell cycle arrest in human HCT116 cells assessed as accumulation at G2/M phase at 50 uM after 24 hrs propidium iodide staining based flow cytometry (reference value: 22.2%); format: functional; outline: as §1
# [12] = tested on: RKO; assay: Cell cycle arrest in human RKO cells assessed as accumulation at G2/M phase at 25 uM after 24 hrs in presence of oxaliplatin propidium iodide staining based flow cytometry (reference value: 39.2%); format: functional; outline: as §1
# [13] = tested on: RKO; assay: Induction of apoptosis in human RKO cells assessed as necrotic cells at 50 uM after 24 hrs by Annexin V/propidium iodide staining based flow cytometry (reference value: 0.56%); format: functional
# [14] = tested on: HCT-116; assay: Induction of apoptosis in human HCT116 cells assessed as increase in cleaved-PARP expression at 10 to 50 uM after 24 hrs by Western blot analysis; format: functional, cell-based
# Outline: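 HCT116 and RKO cells given a range of compound doses for 24 h; lysates probed by Western blot for apoptosis-related proteins (p53, BAX, BCLxL).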
# [15] = molecular target: T1, [Pyruvate dehydrogenase (acetyl-transferring)] kinase isozyme 4, mitochondrial; assay: Inhibition of PDK4 in HEK293T cells assessed as reduction in PDHE1alpha phosphorylation at Ser-300 residue by measuring phosphorylated PDHE1alpha level at 10 uM after 24 hrs by Western blot analysis; format: cell-based
# Outline: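 HEK293T cells grown in high-glucose DMEM with 10% FBS at 37 °C, 5% CO2. Medium renewed after 24 h, then cells exposed to compound for 24 h and lysed. 20 μg protein per lane Western blotted with antibodies to phospho-PDHE1α Ser232, Ser293 and Ser300 and to total PDHE1α. Band intensity quantified relative to control; triplicate.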
# [16] = tested on: HCT-116; assay: Cell cycle arrest in human HCT116 cells assessed as accumulation at S phase at 25 uM after 24 hrs propidium iodide staining based flow cytometry (reference value: 18%); format: functional; outline: as §1
# [17] = tested on: RKO; assay: Cell cycle arrest in human RKO cells assessed as accumulation at G1/G0 phase at 25 uM after 24 hrs in presence of oxaliplatin propidium iodide staining based flow cytometry (reference value: 44.3%); format: functional; outline: as §1
# [18] = molecular target: UDP-glucuronosyltransferase 2B7 (Homo sapiens, UniProt P16662); assay: Inhibition of UGT2B7 in human liver microsomes assessed as reduction in naloxone 3-glucuronidation by tandem mass spectrometry analysis; format: ADME
# Sequence of UDP-glucuronosyltransferase 2B7 (P16662 whole entry): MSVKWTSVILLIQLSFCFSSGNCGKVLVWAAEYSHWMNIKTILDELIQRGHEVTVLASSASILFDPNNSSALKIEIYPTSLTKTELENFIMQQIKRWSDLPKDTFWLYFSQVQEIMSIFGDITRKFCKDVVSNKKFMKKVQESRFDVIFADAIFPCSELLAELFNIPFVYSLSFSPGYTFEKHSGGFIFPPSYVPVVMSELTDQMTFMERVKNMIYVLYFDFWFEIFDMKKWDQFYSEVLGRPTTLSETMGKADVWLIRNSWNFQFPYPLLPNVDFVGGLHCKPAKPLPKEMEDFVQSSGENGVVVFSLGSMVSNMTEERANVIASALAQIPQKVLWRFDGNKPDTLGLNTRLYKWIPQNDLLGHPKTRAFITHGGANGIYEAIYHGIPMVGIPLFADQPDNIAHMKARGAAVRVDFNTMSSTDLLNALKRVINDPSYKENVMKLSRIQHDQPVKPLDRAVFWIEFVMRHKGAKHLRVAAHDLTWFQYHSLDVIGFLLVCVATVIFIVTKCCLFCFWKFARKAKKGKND
# Outline: (§2)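 Pooled human liver microsomes; test compound at final 0–50 μM in a cocktail incubation with probe substrates: midazolam 1′-hydroxylation (CYP3A), SN-38 glucuronidation (UGT1A1), trifluoperazine N-glucuronidation (UGT1A4), mycophenolic acid glucuronidation (UGT1A9), naloxone 3-glucuronidation (UGT2B7). Metabolites measured by tandem MS; IC50 determined; duplicate.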
# [19] = tested on: Mus musculus; assay: Antidiabetic activity in high-fat diet induced obese C57BL/6J mouse assessed as reduction in blood glucose level at 100 mg/kg, po administered for 1 week starting from week 4 post high fat diet followed by glucose challenge and measured up to 120 mins by IPGTT; format: functional, organism-based
# Outline: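 Eight-week-old C57BL/6J mice were fed a high-fat diet (60% kcal fat, 0.5% cholesterol, 10% fructose) for 4 weeks. From week 4 they were dosed orally for 1 week (n = 6 per group), with sitagliptin 10 mg/kg as comparator. An intraperitoneal glucose tolerance test (1.5 g/kg glucose) followed, and the area under the curve was calculated.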
# [20] = tested on: HCT-116; assay: Cell cycle arrest in human HCT116 cells assessed as accumulation at sub-G1 phase at 50 uM after 24 hrs propidium iodide staining based flow cytometry (reference value: 17.8%); format: functional; outline: as §1
# [21] = tested on: RKO; assay: Inhibition of colony formation in human RKO cells at 10 to 50 […] after 7 days by crystal violet staining based assay; format: functional, cell-based
# Outline: (§3)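 HCT116 and RKO cells seeded in 6-well plates and treated with compound for 7 days. Cells then fixed and stained with crystal violet to score colony formation.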
# [22] = Half life in rat at 5 mg/kg, iv; format: ADME, organism-based; conditions: in vivo
# [23] = tested on: HCT-116; assay: Inhibition of colony formation in human HCT116 cells at 10 to 50 […] after 7 days by crystal violet staining based assay; format: functional, cell-based; outline: as §3
# [24] = tested on: RKO; assay: Cell cycle arrest in human RKO cells assessed as accumulation at sub-G1 phase at 25 uM after 24 hrs propidium iodide staining based flow cytometry (reference value: 17.6%); format: functional
# [25] = tested on: HCT-116; assay: Cell cycle arrest in human HCT116 cells assessed as accumulation at G2/M phase at 25 uM after 24 hrs in presence of oxaliplatin propidium iodide staining based flow cytometry (reference value: 28.2%); format: functional; outline: as §1
# [26] = molecular target: UDP-glucuronosyltransferase 1A4 (Homo sapiens, UniProt P22310); assay: Inhibition of UGT1A4 in human liver microsomes assessed as reduction in trifluoperazine N-glucuronidation by tandem mass spectrometry analysis; format: ADME; outline: as §2
# Sequence of UDP-glucuronosyltransferase 1A4 (P22310 whole entry): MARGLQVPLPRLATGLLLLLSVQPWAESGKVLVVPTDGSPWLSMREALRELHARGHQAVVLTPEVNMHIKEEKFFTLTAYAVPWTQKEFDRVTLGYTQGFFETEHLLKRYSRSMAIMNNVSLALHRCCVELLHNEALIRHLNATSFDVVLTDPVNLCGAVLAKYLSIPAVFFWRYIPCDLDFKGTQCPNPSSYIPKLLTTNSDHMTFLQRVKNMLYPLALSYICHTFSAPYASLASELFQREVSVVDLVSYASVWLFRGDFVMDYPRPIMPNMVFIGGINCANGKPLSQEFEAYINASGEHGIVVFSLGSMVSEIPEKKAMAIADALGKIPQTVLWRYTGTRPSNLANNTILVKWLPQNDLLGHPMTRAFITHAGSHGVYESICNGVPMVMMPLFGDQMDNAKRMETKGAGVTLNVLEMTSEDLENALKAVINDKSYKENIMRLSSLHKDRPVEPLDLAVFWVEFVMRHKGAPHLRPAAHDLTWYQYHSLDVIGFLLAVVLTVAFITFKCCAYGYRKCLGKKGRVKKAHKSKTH
smiles,measurement,setting,value
Cl.O=C1c2ccccc2C(=O)c2c1cccc2-c1cnn(C2CCNCC2)c1,IC50,[1],> 50 µM
same,inhibition,[2],50.1%
same,Activity,[3],32.5%
same,Activity,[4],12.7%
same,Activity,[5],4.1%
same,Activity,[6],0.89%
same,remaining at 0.5 h,[7],67.8%
same,IC50,[8],35.8 µM
same,half-life at 1 µM,[9],> 1 h
same,Activity,[10],20.2%
same,Activity,[11],5.3%
same,Activity,[12],19.2%
same,Activity,[13],0.006%
same,Activity,[14],Active
same,fold change (FC),[15],0.26
same,Activity,[16],11.4%
same,Activity,[17],8.2%
same,IC50,[18],> 50 µM
same,Activity,[19],Active
same,Activity,[20],78.2%
same,inhibition,[21],Active
same,half-life,[22],7.06 h
same,inhibition,[23],Active
same,Activity,[24],58.7%
same,Activity,[25],33.5%
same,IC50,[26],> 50 µM
